Tests used:
[1] = biological target: Neuronal acetylcholine receptor subunit alpha-7 (Homo sapiens, UniProt P36544); experiment: Displacement of [3H]epibatidine from human alpha7 nAChR expressed in human HEK/RIC3 cells; type: cell-based
Method in brief: (§1)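 Binding to membranes from the cell lines: homogenised in PBS pH 7.4, spun at 40000g for 20 min at 4 °C, then incubated 2 h on ice in PBS with competitor (0.001 nM to 100 μM) and radioligand. Filters washed in ice-cold PBS and counted by scintillation. IC50 from nonlinear regression; Ki by Cheng-Prusoff. Minimum of three assays, ± SEM.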

[2] = biological target: T1, Neuronal acetylcholine receptor; alpha4/beta2 (Homo sapiens, UniProt P17787+P43681); experiment: Displacement of [3H]nicotine from human alpha4beta2 nAChR expressed in human SH-EP1 cells; type: cell-based; method in brief: as §1
[3] = biological target: T2, Neuronal acetylcholine receptor; alpha3/beta4 (Homo sapiens, UniProt P30926+P32297); experiment: Displacement of [3H]epibatidine from human alpha3beta4 nAChR expressed in human SH-SY5Y cells; type: cell-based; method in brief: as §1
[4] = biological target: T2, Neuronal acetylcholine receptor; alpha3/beta4; experiment: Agonist activity at human alpha3beta4 nAChR expressed in human SH-SY5Y cells assessed as increase in calcium flux by FLIPR; type: functional, cell-based
[5] = biological target: T1, Neuronal acetylcholine receptor; alpha4/beta2; experiment: Agonist activity at human alpha4beta2 nAChR low sensitivity form expressed in human SH-EP1 cells assessed as increase in calcium flux by FLIPR; type: functional, cell-based
[6] = biological target: T2, Neuronal acetylcholine receptor; alpha3/beta4; experiment: Agonist activity at human alpha3beta4 nAChR expressed in human SH-SY5Y cells assessed as increase in calcium flux by FLIPR relative to 10 uM nicotine; type: functional, cell-based
[7] = biological target: T1, Neuronal acetylcholine receptor; alpha4/beta2; experiment: Agonist activity at human alpha4beta2 nAChR high sensitivity form expressed in human SH-EP1 cells assessed as increase in calcium flux by FLIPR; type: functional, cell-based
[8] = biological target: T1, Neuronal acetylcholine receptor; alpha4/beta2; experiment: Agonist activity at human alpha4beta2 nAChR low sensitivity form expressed in human SH-EP1 cells assessed as increase in calcium flux by FLIPR relative to 10 uM nicotine; type: functional, cell-based
[9] = biological target: T1, Neuronal acetylcholine receptor; alpha4/beta2; experiment: Agonist activity at human alpha4beta2 nAChR high sensitivity form expressed in human SH-EP1 cells assessed as increase in calcium flux by FLIPR relative to 10 uM nicotine; type: functional, cell-based

T2 sequence (P30926 whole entry): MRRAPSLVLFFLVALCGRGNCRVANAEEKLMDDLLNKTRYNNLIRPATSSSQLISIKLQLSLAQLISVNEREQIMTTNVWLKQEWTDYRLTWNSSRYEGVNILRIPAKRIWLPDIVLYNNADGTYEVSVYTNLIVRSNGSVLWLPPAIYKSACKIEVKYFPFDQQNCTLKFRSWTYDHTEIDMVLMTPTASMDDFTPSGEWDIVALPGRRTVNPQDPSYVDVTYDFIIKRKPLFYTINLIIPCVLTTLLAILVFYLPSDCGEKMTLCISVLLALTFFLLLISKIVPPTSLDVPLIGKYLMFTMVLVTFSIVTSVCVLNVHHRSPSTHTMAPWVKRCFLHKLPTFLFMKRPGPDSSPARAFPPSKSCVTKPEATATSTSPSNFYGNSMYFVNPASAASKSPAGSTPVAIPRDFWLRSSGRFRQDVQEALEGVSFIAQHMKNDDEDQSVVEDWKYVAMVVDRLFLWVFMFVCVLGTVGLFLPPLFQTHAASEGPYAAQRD
T2 sequence (P32297 whole entry): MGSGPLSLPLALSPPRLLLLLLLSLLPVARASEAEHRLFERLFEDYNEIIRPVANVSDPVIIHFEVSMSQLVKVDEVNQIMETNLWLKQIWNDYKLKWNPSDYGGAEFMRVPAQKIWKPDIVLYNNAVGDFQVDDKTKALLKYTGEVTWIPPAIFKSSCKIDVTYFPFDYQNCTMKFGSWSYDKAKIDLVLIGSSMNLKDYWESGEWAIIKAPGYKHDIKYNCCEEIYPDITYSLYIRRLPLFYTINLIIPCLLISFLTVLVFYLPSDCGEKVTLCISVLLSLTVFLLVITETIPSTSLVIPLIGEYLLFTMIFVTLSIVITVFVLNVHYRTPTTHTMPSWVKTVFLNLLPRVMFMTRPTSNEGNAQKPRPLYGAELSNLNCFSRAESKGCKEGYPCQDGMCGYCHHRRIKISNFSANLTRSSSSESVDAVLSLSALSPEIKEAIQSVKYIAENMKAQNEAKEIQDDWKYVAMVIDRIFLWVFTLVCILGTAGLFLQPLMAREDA
T1 sequence (P17787 whole entry): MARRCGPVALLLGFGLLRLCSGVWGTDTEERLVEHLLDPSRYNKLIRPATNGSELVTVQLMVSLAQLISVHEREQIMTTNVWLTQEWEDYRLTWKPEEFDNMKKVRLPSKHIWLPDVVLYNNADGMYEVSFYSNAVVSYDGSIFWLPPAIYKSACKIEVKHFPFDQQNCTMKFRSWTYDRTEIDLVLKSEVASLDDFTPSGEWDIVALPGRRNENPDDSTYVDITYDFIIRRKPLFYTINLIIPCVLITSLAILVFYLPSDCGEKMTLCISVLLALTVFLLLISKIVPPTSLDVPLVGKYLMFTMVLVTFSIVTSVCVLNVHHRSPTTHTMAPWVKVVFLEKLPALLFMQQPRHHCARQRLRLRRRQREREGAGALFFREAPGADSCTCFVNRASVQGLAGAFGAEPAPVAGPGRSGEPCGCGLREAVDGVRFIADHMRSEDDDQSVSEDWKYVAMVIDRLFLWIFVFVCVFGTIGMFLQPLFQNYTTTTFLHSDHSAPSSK
T1 sequence (P43681 whole entry): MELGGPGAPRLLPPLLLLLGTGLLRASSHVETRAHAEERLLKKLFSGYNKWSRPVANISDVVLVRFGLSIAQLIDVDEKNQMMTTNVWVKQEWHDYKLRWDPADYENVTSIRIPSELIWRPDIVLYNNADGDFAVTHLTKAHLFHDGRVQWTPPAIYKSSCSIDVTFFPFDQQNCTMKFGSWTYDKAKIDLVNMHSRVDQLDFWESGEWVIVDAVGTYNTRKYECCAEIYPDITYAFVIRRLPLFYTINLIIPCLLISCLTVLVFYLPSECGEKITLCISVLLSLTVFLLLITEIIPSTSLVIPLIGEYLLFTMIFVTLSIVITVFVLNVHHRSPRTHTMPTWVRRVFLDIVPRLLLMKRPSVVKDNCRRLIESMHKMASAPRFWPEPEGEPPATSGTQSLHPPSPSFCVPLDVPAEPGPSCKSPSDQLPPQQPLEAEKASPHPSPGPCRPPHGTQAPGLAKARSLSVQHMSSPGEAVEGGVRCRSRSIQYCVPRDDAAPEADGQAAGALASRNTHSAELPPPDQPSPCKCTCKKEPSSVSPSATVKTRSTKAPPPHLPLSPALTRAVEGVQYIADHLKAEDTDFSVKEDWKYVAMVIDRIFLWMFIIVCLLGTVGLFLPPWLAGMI
Neuronal acetylcholine receptor subunit alpha-7, sequence (P36544 whole entry): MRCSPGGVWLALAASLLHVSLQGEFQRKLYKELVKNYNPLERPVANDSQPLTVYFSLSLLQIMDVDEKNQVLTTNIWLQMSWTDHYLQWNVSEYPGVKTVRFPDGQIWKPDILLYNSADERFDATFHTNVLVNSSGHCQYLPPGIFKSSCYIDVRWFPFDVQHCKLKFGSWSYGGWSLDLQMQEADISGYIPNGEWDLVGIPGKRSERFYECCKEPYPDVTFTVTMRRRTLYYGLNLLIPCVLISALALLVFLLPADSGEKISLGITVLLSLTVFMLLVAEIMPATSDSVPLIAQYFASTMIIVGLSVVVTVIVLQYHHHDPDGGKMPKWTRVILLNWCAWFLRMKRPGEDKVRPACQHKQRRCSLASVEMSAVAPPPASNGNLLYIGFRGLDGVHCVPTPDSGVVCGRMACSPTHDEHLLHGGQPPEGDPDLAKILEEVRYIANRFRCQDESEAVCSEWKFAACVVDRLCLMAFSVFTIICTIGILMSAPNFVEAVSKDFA

Compound | Ki [1] [nM] | Ki [2] [nM] | Ki [3] [nM] | EC50 [4] [nM] | EC50 [5] [nM] | %max [6] [%] | EC50 [7] [nM] | %max [8] [%] | %max [9] [%]
Fc1ccc(Oc2cncc(C3=CC4CNCC(C3)C4)c2)cc1 (stereo unspecified) | 7.2 | 0.6 | 31 | – | – | – | – | – | –
Clc1ccncc1C1=CC2CNCC(C1)C2 (stereo unspecified) | 33 | 3 | 128 | 377 | > 10000 | 105 | 2000 | 12.8 | 46
COc1ccc(Oc2cncc(C3=CC4CNCC(C3)C4)c2)cc1 (stereo unspecified) | 23 | 1.4 | 27 | – | – | – | – | – | –
C1=C(c2ccc3nccnc3c2)CC2CNCC1C2 (stereo unspecified) | > 10000 | 85 | 5740 | – | – | – | – | – | –
N#Cc1ccncc1C1=CC2CNCC(C1)C2 (stereo unspecified) | 330 | 2.8 | 103 | 166 | > 10000 | 130 | 3250 | 27 | 55
COc1cccc(Oc2cncc(C3=CC4CNCC(C3)C4)c2)c1 (stereo unspecified) | 13 | 0.9 | 15 | – | – | – | – | – | –
CN1CC2C=C(c3ccc(Cl)nc3)CC(C2)C1 (stereo unspecified) | 6530 | 22 | 986 | – | – | – | – | – | –
CN1CC2C=C(c3cncc(C#N)c3)CC(C2)C1 (stereo unspecified) | > 10000 | 24 | 4500 | – | – | – | – | – | –
COc1ccccc1Oc1cncc(C2=CC3CNCC(C2)C3)c1 (stereo unspecified) | 30 | 1 | 56 | – | – | – | – | – | –
CN1CC2C=C(c3cnccc3C#N)CC(C2)C1 (stereo unspecified) | 4850 | 3420 | – | – | – | – | – | – | –
C1=C(c2ccncc2)CC2CNCC1C2 (stereo unspecified) | > 10000 | 56 | 459 | – | – | – | – | – | –
Cc1ccc(C2=CC3CNCC(C2)C3)cn1 (stereo unspecified) | 80 | 0.3 | 25 | 93 | 79 | 149 | 75 | 112 | 107
C1=C(c2cncc(OCc3ccccc3)c2)CC2CNCC1C2 (stereo unspecified) | 43.9 | 0.7 | 44 | – | – | – | – | – | –
CN1CC2C=C(c3cnccc3Cl)CC(C2)C1 (stereo unspecified) | 1420 | 1160 | 7230 | – | – | – | – | – | –
COc1cncc(C2=CC3CNCC(C2)C3)c1 (stereo unspecified) | 4.6 | 0.3 | 14.3 | 105 | 53 | 145 | 49 | 100 | 72
C1=C(c2ccc(-c3ccccc3)nc2)CC2CNCC1C2 (stereo unspecified) | 590 | 105 | 507 | 10900 | 9660 | 17 | > 10000 | 18 | 19
CNCC/C=C/c1cccnc1 [RIVANICLINE] | 8000 | 26 | 5400 | – | – | – | – | – | –
CN1CC2C=C(c3cncc(F)c3)CC(C2)C1 (stereo unspecified) | 1010 | 13 | 1640 | – | – | – | – | – | –
Clc1cncc(C2=CC3CNCC(C2)C3)c1 (stereo unspecified) | 15 | 0.4 | 40 | – | – | – | – | – | –
Clc1cccc(Oc2cncc(C3=CC4CNCC(C3)C4)c2)c1 (stereo unspecified) | 13 | 1 | 22 | – | – | – | – | – | –

Compound | Ki [1] [nM] | Ki [2] [nM] | Ki [3] [nM] | EC50 [4] [nM] | EC50 [5] [nM] | %max [6] [%] | EC50 [7] [nM] | %max [8] [%] | %max [9] [%]
Clc1ccc(C2=CC3CNCC(C2)C3)nn1 (stereo unspecified) | 77 | 0.4 | 73 | 149 | 595 | 135 | 80 | 160 | 118
CN1CC2C=C(c3cncc(Cl)c3)CC(C2)C1 (stereo unspecified) | 8010 | 9.6 | 1830 | – | – | – | – | – | –
C1=C(c2cnccn2)CC2CNCC1C2 (stereo unspecified) | 281 | 1.1 | 828 | – | – | – | – | – | –
Clc1ccc(Oc2cncc(C3=CC4CNCC(C3)C4)c2)cc1 (stereo unspecified) | 23 | 1.9 | 40 | – | – | – | – | – | –
Fc1cncc(C2=CC3CNCC(C2)C3)c1 (stereo unspecified) | 3.6 | 0.3 | 39 | – | – | – | – | – | –
COc1cc(C2=CC3CC(C2)CN(C)C3)cnc1Cl (stereo unspecified) | 7570 | 4.4 | 1430 | – | – | – | – | – | –
C1=C(c2cncnc2)CC2CNCC1C2 (stereo unspecified) | 19 | 0.2 | 58 | 198 | 162 | 147 | 240 | 145 | 116
C1=C(c2cccnc2)CC2CNCC1C2 (racemic) | 4 | 0.2 | 12 | – | – | – | – | – | –
COc1cc(C2=CC3CNCC(C2)C3)cnc1Cl (stereo unspecified) | 111 | 0.4 | 7 | – | – | – | – | – | –
Fc1cncc(C2=C[C@@H]3CNC[C@H](C2)C3)c1 | 1.6 | 0.2 | 5.4 | 111 | 36 | 153 | 34 | 120 | 112
c1cncc(N2CC3CNCC(C3)C2)c1 | 1.6 | 0.1 | 6.6 | – | – | – | – | – | –
Fc1ccc(C2=CC3CNCC(C2)C3)cn1 (stereo unspecified) | 20 | 0.4 | 28 | 99 | 85 | 140 | 85 | 136 | 104
N#Cc1cncc(C2=C[C@@H]3CNC[C@H](C2)C3)c1 | 79 | 0.3 | 17 | 447 | 343 | 144 | 107 | 89 | 92
N#Cc1cncc(C2=CC3CNCC(C2)C3)c1 (stereo unspecified) | 160 | 0.6 | 47 | – | – | – | – | – | –
Fc1cncc(C2=C[C@H]3CNC[C@@H](C2)C3)c1 | 3.3 | 0.2 | 8.3 | 155 | 50 | 140 | 29 | 119 | 100
C1=C(c2cncc(-c3ccccc3)c2)CC2CNCC1C2 (stereo unspecified) | 3220 | 0.8 | 17 | 181 | > 10000 | 61 | 85 | 5.3 | 33
Clc1ccccc1Oc1cncc(C2=CC3CNCC(C2)C3)c1 (stereo unspecified) | 39 | 0.9 | 26 | – | – | – | – | – | –
COc1ccc(C2=CC3CNCC(C2)C3)cn1 (stereo unspecified) | 1850 | 0.4 | 328 | – | – | – | – | – | –
CN1CC2C=C(c3cncc(OCc4ccccc4)c3)CC(C2)C1 (stereo unspecified) | 4540 | 1.7 | 711 | – | – | – | – | – | –
FC(F)(F)c1cncc(C2=CC3CNCC(C2)C3)c1 (stereo unspecified) | 641 | 0.7 | 79 | – | – | – | – | – | –

From ChEMBL document CHEMBL2176949 (J Med Chem, 2012)
